Measurements taken from ChEMBL document CHEMBL1122917, “Vinblastin-23-oyl amino acid derivatives: chemistry, physicochemical data, toxicity, and antitumor activities against P388 and L1210 leukemias” (J Med Chem, 1985).

Assays:
Mus musculus [1] = assay: Number of survivors on 60th day at dose 4 mg/kg/day in 10 mice implanted with P388 leukemia cell line; 2/10; format: functional
Mus musculus [2] = assay: Number of survivors of DBA2 mice on 30th day after inoculation with L1210 leukemia cell line intraperitoneally at a dose of 4 mg/kg/day; 0/10; format: functional; conditions: route intraperitoneal
Mus musculus [3] = assay: Number of survivors of DBA2 mice on 30th day after inoculation with L1210 leukemia cell line intraperitoneally at a dose of 6 mg/kg/day; 0/10; format: functional; conditions: route intraperitoneal
Mus musculus [4] = assay: Number of survivors of DBA2 mice on 60th day after inoculation with L1210 leukemia cell line intraperitoneally at a dose of 2 mg/kg/day; 0/11; format: functional; conditions: route intraperitoneal
Mus musculus [5] = assay: Number of survivors of DBA2 mice on 30th day after inoculation with L1210 leukemia cell line intravenously at a dose of 2 mg/kg/day; 0/10; format: functional; conditions: route intravenous
Mus musculus [6] = assay: Percent increase in life span of DBA2 mice after inoculation with L1210 leukemia intravenously at a dose of 4.5 mg/kg per day; format: functional; conditions: route intravenous
Mus musculus [7] = assay: Percent increase in life span of BDF1 mice after inoculation with P388 leukemia intraperitoneally at a dose of 1 mg/kg per day; conditions: P388, ip
Mus musculus [8] = assay: Percent increase in life span of BDF1 mice after inoculation with P388 leukemia cells intraperitoneally at a dose of 0.22 mg/kg per day for 1-9 scheduled days; conditions: P388, ip
Mus musculus [9] = assay: Number of survivors on 30th day at dose 6 mg/kg/day in 10 mice implanted with P388 leukemia cell line; 1/10; format: functional
Mus musculus [10] = assay: 7 Percent increase in life span at dose 75 mg/kg/day in 7 mice implanted with P388 leukemia cell line for 1,8,15 schedule day in Exp-1; format: functional
Mus musculus [11] = assay: Percent increase in life span at dose 60 mg/kg/day in 10 mice implanted with P388 leukemia cell line; format: functional
In short: (§1)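 Female DBA2 mice inoculated iv on day 0 with 10^4 P388 cells; single iv treatment on day 1 with drug as sulfate salt in physiological saline. Survival followed; %ILS from all deaths and survivors as (T/C × 100) − 100, maximal MST 30 days; survivors counted on days 30 and 60. Most experiments confirmed three times.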

Mus musculus [12] = assay: Percent increase in life span at dose 65 mg/kg/day in 10 mice implanted with P388 leukemia cell line; format: functional; in short: as §1

`CC[C@]1(O)C[C@@H]2CN(CCc3c([nH]c4ccccc34)[C@@](C(=O)OC)(c3cc4c(cc3OC)N(C)[C@H]3[C@@](O)(C(=O)OC)[C@H](OC(C)=O)[C@]5(CC)C=CCN6CC[C@]43[C@@H]65)C2)C1` [VINBLASTINE] was tested, and the Survivors (Mus musculus [1]) was 2, the Survivors (Mus musculus [2]) was 0 and the Survivors (Mus musculus [3]) was 0.

`CC[C@]1(O)C[C@H]2CN(CCc3c([nH]c4ccccc34)[C@@](C(=O)OC)(c3cc4c(cc3OC)N(C=O)[C@H]3[C@@](O)(C(=O)OC)[C@H](OC(C)=O)[C@]5(CC)C=CCN6CC[C@]43[C@@H]65)C2)C1` [VINCRISTINE] showed a Survivors (Mus musculus [4]) of 0, a Survivors (Mus musculus [5]) of 0 and an ILS at 4.5 mg/kg/day (Mus musculus [6]) of 20%. For the same compound, the ILS at 1 mg/kg/day (Mus musculus [7]) was 47% and the ILS at 0.22 mg/kg/day (Mus musculus [8]) was 146%.

`CCOC(=O)[C@@H](NC(=O)[C@@]1(O)[C@H](O)[C@]2(CC)C=CCN3CC[C@@]4(c5cc([C@@]6(C(=O)OC)C[C@H]7C[N@](CCc8c6[nH]c6ccccc86)C[C@](O)(CC)C7)c(OC)cc5N(C)[C@@]14C)[C@@H]32)[C@@H](C)CC` showed a Survivors (Mus musculus [9]) of 1.

In the case of `CCOC(=O)[C@H](Cc1c[nH]c2ccccc12)NC(=O)[C@@]1(O)[C@H](O)[C@]2(CC)C=CCN3CC[C@@]4(c5cc([C@@]6(C(=O)OC)C[C@H]7C[N@](CCc8c6[nH]c6ccccc86)C[C@](O)(CC)C7)c(OC)cc5N(C)[C@@]14C)[C@@H]32`, the ILS at 75 mg/kg/day (Mus musculus [10]) is reported as 108%, the ILS at 60 mg/kg/day (Mus musculus [11]) is reported as > 178% and the ILS at 65 mg/kg/day (Mus musculus [12]) is reported as > 173%.
